# PMC2987701 (Bioorganic & medicinal chemistry letters, 2010)
# “Also recorded” adds a separate entry of the source.
# Tests used:
# GST-Bfl-1 [1] = molecular target: T1, GST-Bfl-1 (Homo sapiens, UniProt Q16548); test: High-throughput fluorescence polarization; assay type: binding; conditions: result in words
# T1 sequence (Q16548 1-175): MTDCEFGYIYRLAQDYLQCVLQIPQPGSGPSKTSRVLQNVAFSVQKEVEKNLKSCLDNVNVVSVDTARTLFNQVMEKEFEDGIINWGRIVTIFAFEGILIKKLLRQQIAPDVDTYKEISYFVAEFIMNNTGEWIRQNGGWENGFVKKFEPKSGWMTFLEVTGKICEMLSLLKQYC
# mammalian cell line = test: Cell viability in a mammalian cell line; assay type: cell-based; conditions: note [21]
# GST-Bfl-1 [2] = molecular target: T1, GST-Bfl-1; test: LanthaScreen TR-FRET assay, FITC-Bid BH3 peptide / GST-tagged protein; assay type: binding; conditions: result in words
# How it was run: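 Test compound at 10 concentrations (2-fold serial dilution, 10% DMSO), in duplicate wells. Preincubated 1 h at 4 °C with GST-Bfl-1 (7.4 nM working solution, Bis-Tris pH 7.0 buffer). Then FITC-Bid (5.6 nM) plus Tb-antibody (2.5 nM) working solution added, 4 h at room temperature in the dark. Read in time-resolved mode: excitation 340 nm, 0.1 ms delay, 1 ms integration, 5 reads averaged. Signal is the 520/490 nm ratio. Controls were buffer without protein and DMSO.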
# [3] = test system: H69AR small cell lung tumor cell; test: Cell-based viability study, tumor cell growth; design: species or system human; conditions: concentration of 10 μM; note [21]
SMILES,Potency of Bfl-1 inhibition in words (FP / assay not specified) (GST-Bfl-1 [1]),further results
CN(C)C1=C(Cl)C(=O)N(c2ccc(Cl)c(Cl)c2)C1=O [Compound 21],equipotent to original hit 1; also recorded: Submicromolar,Effect on cell viability in a mammalian cell line (mammalian cell line; concentration not given): not inhibitory to cell viability
CN1CCN(C2=C(Cl)C(=O)N(c3ccc(Cl)c(Cl)c3)C2=O)CC1 [Compound 1],submicromolar potency,Potency of Bfl-1 inhibition in words (TR-FRET) (GST-Bfl-1 [2]): submicromolar potency; Inhibition of human H69AR small cell lung tumor cell growth [3]: inhibition of human H69AR small cell lung tumor cell growth was observed
O=C1C(Cl)=C(N2CCOCC2)C(=O)N1c1ccc(Cl)c(Cl)c1 [Compound 22],equipotent to original hit 1; also recorded: Submicromolar,
O=C1C(Cl)=C(N2CCN(CCO)CC2)C(=O)N1c1ccc(Cl)c(Cl)c1 [Compound 28],Submicromolar,
O=C1C(Cl)=C(N2CCN(CCOCCO)CC2)C(=O)N1c1ccc(Cl)c(Cl)c1 [Compound 29],Submicromolar,
C[C@@H]1CN(C2=C(Cl)C(=O)N(c3ccc(Cl)c(Cl)c3)C2=O)CCN1 [Compound 24],equipotent to original hit 1; also recorded: Submicromolar,
O=C1C(Cl)=C(N2CCN(C/C=C/c3ccccc3)CC2)C(=O)N1c1ccc(Cl)c(Cl)c1 [Compound 38],Submicromolar,
O=C1C(Cl)=C(N2CCCCC2)C(=O)N1c1ccc(Cl)c(Cl)c1 [Compound 19],,Effect on cell viability (mammalian cell line; 15 μg/mL): decreased cell viability
